This sample holds only a part of the variants without activity.
B1: tRNA (parent)
chain: GUUCCGUUGGCGUAAUGGUAACGCGUCUCCCUCCUAAGGAGAAGACUGCGGGUUCGAGUCCCGUACGGAACG

Variants of: B1
Assay: yeast fitness relative to wild type (ratio to wild type); higher = fitter; tRNA-Arg(CCU), competitive growth, 37 C, YPD
How it was run: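 A pool of Saccharomyces cerevisiae strains, each with a tRNA-Arg(CCU) gene variant at the native genomic locus, was competed in YPD at 37°C for 24 hours across six parallel replicates. The variants had been chemically synthesised at a 3% per-site mutation rate over 69 sites, and gene amplicons before and after competition were read by 100-nucleotide paired-end sequencing. Darwinian fitness relative to wild type rested on changes in genotype frequencies. Genotypes required ≥ 100 starting reads, and estimates < 0.5 were set to 0.5.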

Variant	yeast fitness
G10A C30A A70G	≤ 0.5
G9C C24U C30G G52A C61U	≤ 0.5
G10A A15U A36U A70C	≤ 0.5
G10A A20C C29G	0.597
G10A C11G U28A C33U G38A C49U	≤ 0.5
G10A C33U G56C C66A	≤ 0.5
G9C G25A	0.721
G10A C27A U35C	≤ 0.5
G9C C29U C30A C46G	≤ 0.5
G9C U16C	0.731
G10A C30U A43U C55A	≤ 0.5
G10A C30G A36C G58A	≤ 0.5
G10A C11U C22U A57U	≤ 0.5
G9C U26C U54G	≤ 0.5
G10A C46A	0.677
G9C U28C G44C U54C	≤ 0.5
G9C G41C	0.575
G9C C30G C46U	0.564
G9C C24U U26G C62U	≤ 0.5
G9C G10C C29G C46A	0.59
G9C C31A C49G C55G A70C	≤ 0.5

Variant	yeast fitness
G9C G17A C66U	≤ 0.5
G10A C29G	0.522
G10A A21U U53A	0.521
G10A C24G C27U	0.547
G9C G12A C29A G38A	≤ 0.5
G9C G51C G52A	≤ 0.5
G9C C55A A69C	≤ 0.5
G10A C30G C60G G63A A65U C66U	≤ 0.5
G9C C49U A57G	0.615
G10A C55A G68C	≤ 0.5
G9C U32C A36G G52A	≤ 0.5
G9C G23A A36C	0.777
G9C G17C C27G U35A C49A	≤ 0.5
G9C C55A C61U	≤ 0.5
G9C C29A U32G C66U	≤ 0.5
G10A C24A C27A A45G	≤ 0.5
G9C C27A U28G	≤ 0.5
G9C C27U	0.621
G10A A42G G50C	≤ 0.5
G9C C31G U54A G67C A69U	≤ 0.5
G9C C11A C33A C34A A37C A43G	≤ 0.5

Variant	yeast fitness
G10A C11G C30G A57G G58A U59A	≤ 0.5
G10A A21G C29A	0.519
G9U G23C A45U G51C	≤ 0.5
G9C G17A C27U U54A	≤ 0.5
G9C U19C A40U A57U	≤ 0.5
G9C C24U U26G	0.51
G10A A65G	0.627
G10A A20G G23A A37G A40C C66U	≤ 0.5
G10A A21G C22U	0.606
G10A C24U A36C A69C	0.534
G9C C49G G50A C60G A65G A70G	≤ 0.5
G10A C29G G56C U59A	≤ 0.5
G9C G23A G50A	≤ 0.5
G9C G52U	0.502
G9C G12A G48C C62A	≤ 0.5
G9C C27G C46U	0.582
G9C C27G G52C	0.595
G9C G38A A65G	0.519
G9U G50A	0.663
G9C G12C A14G A20C G67C	≤ 0.5
G10A A36G C60G	≤ 0.5

Variant	yeast fitness
G10A A14C C29A	≤ 0.5
G10A C24A G44A	0.553
G10A C29G C33U	≤ 0.5
G10A C27G C55A C61A	≤ 0.5
G9C G12A A21C U26A G39C	0.632
G9C G12A C22U C24U G58A	≤ 0.5
G9C U26A A40C C55U C66A A69U	≤ 0.5
G10A C24U G41A C49U U53A C66G	≤ 0.5
G10A A21G C30U G50C	0.752
G10A C31U G38C	0.512
G10A C33U G44C A45G	≤ 0.5
G10A C27A A36U A37U G48C	≤ 0.5
G10A C31A A37C	≤ 0.5
G10A C11A U16G A69G	0.538
G10A A57G C62G C66U	≤ 0.5
G9C C34U A43U C55A A57C	≤ 0.5
G9C C27U C33G A37G C66U	≤ 0.5
G10A C29A C34G A43C C60G C66U	≤ 0.5
G9C C24G C29G C55U A70G	≤ 0.5
G9C G63A C66U	≤ 0.5

From the RNAGym collection of RNA variant scans (doi:10.1126/science.aae0568)
